≈ marks a conversion by molar mass, not a printed value.

17 compounds from ChEMBL document CHEMBL1125609, “Nucleosides and nucleotides. 97. Synthesis of new broad spectrum antineoplastic nucleosides, 2'-deoxy-2'-methylidenecytidine (DMDC) and its derivatives” (J Med Chem, 1991) can be followed below.

In one assay the test system is PC-13. The experiment in a line: In vitro inhibitory activity against Human lung large-cell carcinoma (PC-13) cell line. It counts as functional, cell-based. An outline of the steps: (§1)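 Each tumor cell line seeded at 1 × 10⁴/well and incubated with or without compound for 72 h; growth measured by MTT reduction, OD 570 nm, % inhibition relative to untreated control wells. IC50 (μg/mL) is the concentration giving 50% inhibition of cell growth.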

In the next assay the test system is U-937. The experiment in a line: In vitro inhibitory activity against Human histiocytic lymphoma (U-937) cell line. It counts as functional, cell-based. In short, it runs like this: as §1
The subject of another assay is PC10. The experiment in a line: In vitro inhibitory activity against Human lung squamous cell carcinoma (PC-10) cell line. The class given is functional, cell-based. In short, it runs like this: as §1
The test system of another assay is CCRF-CEM. The experiment in a line: In vitro inhibitory activity against Human T-cell acute lymphoblastoid leukemia (CCRF CEM) cell line. The class given is functional, cell-based. An outline of the steps:
as §1

A further assay concerns HL-60. The experiment in a line: In vitro inhibitory activity against Human promyelocytic leukemia (HL-60) cell line. The class given is functional, cell-based. An outline of the steps:
as §1

The test system of assay [1] is Lewis lung carcinoma cell line. The experiment in a line: In vitro inhibitory activity against Mouse Lewis lung carcinoma (3LL) cell line. It counts as functional, cell-based. In short, it runs like this: as §1
A further assay deals with PC-14. Kind of assay: In vitro inhibitory activity against Human lung adenocarcinoma (PC-14) cell line. The class given is functional, cell-based. In short, it runs like this:
as §1

Another assay has as its system T-24. Kind of assay: In vitro inhibitory activity against Human bladder transitional-cell carcinoma (T-24) cell line. The class given is functional, cell-based. In short, it runs like this:
as §1

The test system of another assay is L1210. Kind of assay: In vitro cytotoxic activity against Murine leukemia L1210 cells. The class given is functional, cell-based. To be noted: Mus musculus. In short, it runs like this:
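L1210 murine leukemia cells seeded at 1 × 10⁴/well, exposed with or without compound for 72 h; MTT then added and OD 570 nm read. % inhibition = [1 − OD sample/OD control] × 100; IC50 (μg/mL) taken as concentration giving 50% growth inhibition.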

Another assay deals with KB. The experiment in a line: In vitro inhibitory activity against Human oral epidermoid carcinoma (KB) cell line. The class given is functional, cell-based. In short, it runs like this: as §1
The subject of another assay is MOLT-4. Kind of assay: In vitro inhibitory activity against Human T-cell acute lymphoblastic leukemia (MOLT-4) cell line. The class given is functional, cell-based. An outline of the steps:
as §1

Assay [2] has as its system KATO III stomach cancer cell line. Kind of assay: In vitro inhibitory activity against Human gastric carcinoma (KATO III) cell line. The class given is functional, cell-based. An outline of the steps:
as §1

The test system of another assay is B16. The experiment in a line: In vitro inhibitory activity against Mouse melanoma (B16) cell line. The class given is functional, cell-based. In short, it runs like this:
as §1

A further assay has as its system PC-6. Kind of assay: In vitro inhibitory activity against Human lung small-cell carcinoma (PC-6) cell line. It counts as functional, cell-based. An outline of the steps: as §1
In a further assay the test system is P-36 (Homo sapiens). Kind of assay: In vitro inhibitory activity against Human melanoma (P-36) cell line.
The test system of the next assay is TE-2. Kind of assay: In vitro inhibitory activity against Human esophagus adenocarcinoma (TE-2) cell line. The class given is functional, cell-based. An outline of the steps:
as §1

The subject of a further assay is SW480. The experiment in a line: In vitro inhibitory activity against Human colon adenocarcinoma (SW-480) cell line. It counts as functional, cell-based. An outline of the steps:
as §1

As for `C=C1C(n2ccc(N)nc2=O)O[C@H](CO)[C@@H]1O` (stereo partly drawn), the 50% inhibitory concentration (IC50) with PC-13 is 1 µg/mL (≈ 4.18 µM); with U-937 it was 0.44 µg/mL (≈ 1.84 µM); with PC10 it was greater than 100 µg/mL; in the assay on CCRF-CEM, 0.067 µg/mL (≈ 0.28 µM); in the assay with HL-60 it was 0.04 µg/mL (≈ 0.167 µM); in assay [1], 16 µg/mL (≈ 66.9 µM). Further, the IC50 is greater than 100 µg/mL with PC-14; 1.1 µg/mL (≈ 4.6 µM) with T-24; 0.37 µg/mL (≈ 1.55 µM) with L1210; 1.4 µg/mL (≈ 5.85 µM) in the assay on KB; 0.041 µg/mL (≈ 0.171 µM) in the assay on MOLT-4; 8.3 µg/mL (≈ 34.7 µM) in assay [2]. For the same compound, the results for the IC50 in the assay with B16, in the assay on PC-6 and with P-36 (Homo sapiens) were 3 µg/mL (≈ 12.5 µM), 39 µg/mL (≈ 163 µM) and 0.36 µg/mL (≈ 1.5 µM), respectively.
In the assay on L1210, `C=C1C(n2cc(CC)c(=O)[nH]c2=O)O[C@H](CO)[C@@H]1O` (stereo partly drawn) returned an IC50 greater than 100 µg/mL.
With `C=C1C(n2cc(Cl)c(N)nc2=O)O[C@H](CO)[C@@H]1O` (stereo partly drawn), the IC50 with L1210 was greater than 100 µg/mL.
As for `C#Cc1cn(C2O[C@H](CO)[C@H](O)C2=C)c(=O)[nH]c1=O` (stereo partly drawn), in the assay with L1210, the 50% inhibitory concentration (IC50) was greater than 100 µg/mL.
In the case of `C=C1C(n2cc(C)c(=O)[nH]c2=O)O[C@H](CO)[C@@H]1O` (stereo partly drawn), inhibition in the assay on L1210 was half-maximal at 50 µg/mL (≈ 197 µM) (IC50).
Same read-out and setting: the same measure for `C=C1C(n2cc(F)c(=O)[nH]c2=O)O[C@H](CO)[C@@H]1O` (stereo partly drawn): greater than 100 µg/mL; for `C=C1[C@H](n2ccc(=O)[nH]c2=O)O[C@H](CO)[C@H]1O`: greater than 100 µg/mL.
In the assay on L1210, `C=C1C(n2cc(I)c(N)nc2=O)O[C@H](CO)[C@@H]1O` (stereo partly drawn) had a half-maximal inhibitory concentration (IC50) greater than 100 µg/mL.
In turn, `C=C1C(n2cc(Br)c(=O)[nH]c2=O)O[C@H](CO)[C@@H]1O` (stereo partly drawn) had a 50% inhibitory concentration (IC50) with L1210 greater than 100 µg/mL.
Take `C=C1C(n2cc(Br)c(N)nc2=O)O[C@H](CO)[C@@H]1O` (stereo partly drawn): in the assay on L1210, the IC50 is greater than 100 µg/mL.
In the assay with L1210, `C=C1C(n2cc(CC)c(N)nc2=O)O[C@H](CO)[C@@H]1O` (stereo partly drawn) came in with a half-maximal inhibitory concentration (IC50) greater than 100 µg/mL.
Take `C=C1C(n2cc(I)c(=O)[nH]c2=O)O[C@H](CO)[C@@H]1O` (stereo partly drawn): in the assay on L1210, the IC50 was greater than 100 µg/mL.
Regarding `C=C1C(n2cc(F)c(N)nc2=O)O[C@H](CO)[C@@H]1O` (stereo partly drawn), the IC50 was 1.4 µg/mL (≈ 5.44 µM) in the assay on PC-13; 0.4 µg/mL (≈ 1.56 µM) in the assay with U-937; greater than 100 µg/mL with PC10; 1.8 µg/mL (≈ 7 µM) in the assay with TE-2; 0.1 µg/mL (≈ 0.389 µM) in the assay on CCRF-CEM; 0.053 µg/mL (≈ 0.206 µM) in the assay on HL-60. The half-maximal inhibitory concentration (IC50) is 22 µg/mL (≈ 85.5 µM) in assay [1]; greater than 100 µg/mL with PC-14; 0.94 µg/mL (≈ 3.65 µM) in the assay on T-24; 0.33 µg/mL (≈ 1.28 µM) with L1210; 1.4 µg/mL (≈ 5.44 µM) in the assay with KB; 4.4 µg/mL (≈ 17.1 µM) with SW480. Besides, the IC50 in the assay on MOLT-4 is 0.03 µg/mL (≈ 0.117 µM); in assay [2] it was 8.3 µg/mL (≈ 32.3 µM); in the assay on B16, 9.2 µg/mL (≈ 35.8 µM); in the assay on PC-6, 16 µg/mL (≈ 62.2 µM); in the assay with P-36 (Homo sapiens), 0.25 µg/mL (≈ 0.972 µM).
The compound `C=C1C(n2cc(Cl)c(=O)[nH]c2=O)O[C@H](CO)[C@@H]1O` (stereo partly drawn) showed an IC50 with L1210 greater than 100 µg/mL.
Take `C=C1C(n2cc(C)c(N)nc2=O)O[C@H](CO)[C@@H]1O` (stereo partly drawn): the half-inhibitory concentration (IC50) in the assay with PC-13 is greater than 100 µg/mL; with U-937, greater than 10 µg/mL; in the assay on PC10 it was greater than 100 µg/mL; in the assay on TE-2, greater than 100 µg/mL; in the assay with CCRF-CEM, greater than 1 µg/mL; in the assay with HL-60 it was 3 µg/mL (≈ 11.8 µM). The IC50 in assay [1] was greater than 100 µg/mL; in the assay on PC-14, greater than 100 µg/mL; with T-24, greater than 100 µg/mL; in the assay with L1210, 58 µg/mL (≈ 229 µM); in the assay on KB it was greater than 100 µg/mL; with SW480, greater than 100 µg/mL. Further, the IC50 (with MOLT-4; in assay [2]; in the assay on B16; with PC-6; in the assay on P-36 (Homo sapiens)) was greater than 100 µg/mL each time.
For the compound `Nc1ccn([C@@H]2O[C@H](CO)[C@@H](O)[C@@H]2O)c(=O)n1` [CYTARABINE], the IC50 in the assay with PC-13 is greater than 100 µg/mL; with U-937, 0.46 µg/mL (≈ 1.89 µM); in the assay on PC10, greater than 100 µg/mL; in the assay on TE-2, greater than 100 µg/mL; with CCRF-CEM it was 0.32 µg/mL (≈ 1.32 µM); with HL-60, greater than 0.1 µg/mL. Besides, the 50% inhibitory concentration (IC50) was greater than 100 µg/mL in the assay with PC-14; 0.5 µg/mL (≈ 2.06 µM) in the assay with T-24; 30.5 µg/mL (≈ 125 µM) in the assay with KB; greater than 100 µg/mL with SW480; greater than 100 µg/mL in assay [2]; 0.24 µg/mL (≈ 0.987 µM) in the assay on B16. The results for the IC50 in the assay on PC-6 and in the assay with P-36 (Homo sapiens) were 50 µg/mL (≈ 206 µM) and 11.1 µg/mL (≈ 45.6 µM), respectively.
Take `O=c1[nH]cc(F)c(=O)[nH]1` [FLUOROURACIL]: the IC50 is 3.5 µg/mL (≈ 26.9 µM) in the assay with U-937; greater than 100 µg/mL in the assay on PC10; 1.3 µg/mL (≈ 9.99 µM) with HL-60; 10 µg/mL (≈ 76.9 µM) with PC-14; 12.1 µg/mL (≈ 93 µM) in the assay with KB; 3.7 µg/mL (≈ 28.4 µM) in assay [2]. Besides, the IC50 with B16 worked out at 2.6 µg/mL (≈ 20 µM); in the assay on P-36 (Homo sapiens), 10.7 µg/mL (≈ 82.3 µM).

For orientation: IC50 means the concentration needed to halve the response being measured. Low readings indicate inhibition by little substance, high ones a need for much substance.
